Reference: ChEMBL document CHEMBL3352012, “Synthesis and evaluation of novel podophyllotoxin derivatives as potential antitumor agents” (Eur J Med Chem, 2014)
Calls of active or inactive are those of the source. The calls are words filed in the database; no cut-off is given here.

How the values were obtained:
[1] = Cytotoxicity against human K562/A02 cells after 48 hrs by MTT assay; assay type: functional, cell-based; conditions: K562/A02, 48 h
Outline: (§1)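 Cells kept in RPMI-1640 with 10% FBS, 2 mmol/L glutamine, penicillin and streptomycin at 37 °C, 5% CO2. Seeded at 5 × 10³ cells/well and left 24 h to attach, then exposed to compounds or etoposide reference for 48 h. MTT (5 mg/mL) added for 4 h at 37 °C, supernatant removed, formazan dissolved in DMSO, absorbance read at 490 nm.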

[2] = system: HeLa; test: Cytotoxicity against human HeLa cells after 48 hrs by MTT assay; assay type: functional, cell-based; outline: as §1
[3] = system: K562; test: Resistance index, ratio of IC50 for human K562/A02 cells to IC50 for human K562 cells; assay type: functional
[4] = system: K562; test: Cytotoxicity against human K562 cells after 48 hrs by MTT assay; assay type: functional, cell-based; conditions: K562, 48 h; outline: as §1
[5] = Reduction in MDR1 mRNA expression in human K562/A02 cells at 6 uM incubated for 48 hrs by RT-PCR method; assay type: functional, cell-based
Outline: (§2)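 K562 and K562/A02 cells seeded 1 × 10⁵/well in 10% FCS/RPMI-1640; compound added 24 h later, then cultured another 48 h. Total RNA extracted with Trizol, checked at 260/280 nm, reverse transcribed; MDR-1 (157 bp) and β-actin (540 bp) amplified, products run on agarose gel, stained, MDR-1 normalised to β-actin against untreated control.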

[6] = Reduction in MDR1 mRNA expression in human K562/A02 cells at 6 uM incubated for 48 hrs by RT-PCR method relative to untreated control; assay type: functional, cell-based; outline: as §2

SMILES	IC50 [1]	IC50 [2]	Ratio IC50 [3]	IC50 [4]	MDR1 mRNA reduction (qualitative) [5]	inhibition [6]
COc1cc([C@@H]2c3cc4c(cc3[C@@H](NCc3ccc(C)o3)[C@H]3COC(=O)[C@H]23)OCO4)cc(OC)c1OC	10.1 µM	1.94 µM	1.48	6.79 µM	–	–
COc1cc([C@@H]2c3cc4c(cc3[C@@H](NCc3ccc(CN5CCN(C)CC5)o3)[C@H]3COC(=O)[C@H]23)OCO4)cc(OC)c1O	200 µM	2.42 µM	24.61	8.13 µM	–	–
COc1cc([C@@H]2c3cc4c(cc3[C@@H](NCc3ccc(CN5CCCC5)o3)[C@H]3COC(=O)[C@H]23)OCO4)cc(OC)c1OC	40.2 µM	1.4 µM	6.43	6.25 µM	–	–
COc1cc([C@@H]2c3cc4c(cc3[C@@H](NCc3ccco3)[C@H]3COC(=O)[C@H]23)OCO4)cc(OC)c1OC	10.9 µM	1.53 µM	1.89	5.78 µM	–	–
COc1cc([C@@H]2c3cc4c(cc3[C@@H](NCc3ccc(CN(C)C)o3)[C@H]3COC(=O)[C@H]23)OCO4)cc(OC)c1O	70.1 µM	0.51 µM	8.89	7.89 µM	–	–
CCN(CC)Cc1ccc(CN[C@@H]2c3cc4c(cc3[C@@H](c3cc(OC)c(O)c(OC)c3)[C@H]3C(=O)OC[C@@H]32)OCO4)o1	> 1000 µM	6.38 µM	>100	8.25 µM	Active	35%
COc1cc([C@@H]2c3cc4c(cc3[C@@H](NCc3ccc(CN5CCCC5)o3)[C@H]3COC(=O)[C@H]23)OCO4)cc(OC)c1O	24.7 µM	1.21 µM	4.67	5.28 µM	Active	–
COc1cc([C@@H]2c3cc4c(cc3[C@@H](NCc3ccco3)[C@H]3COC(=O)[C@H]23)OCO4)cc(OC)c1O	> 1000 µM	70.5 µM	>100	> 100 µM	–	–
COc1cc([C@@H]2c3cc4c(cc3[C@@H](NCc3ccc(CN5CCN(C)CC5)o3)[C@H]3COC(=O)[C@H]23)OCO4)cc(OC)c1OC	> 1000 µM	15.3 µM	>100	> 100 µM	–	–
